Consider one compound from BindingDB's records for doi:10.1021/jm901214q (Abbott Laboratories, 2010).

This assay concerns the target Cannabinoid receptor 2 (Homo sapiens, UniProt P34972). Put plainly: Agonist activity at human recombinant CB2 receptor expressed in HEK293 cells coexpressing Galphaq/o5 assessed as calcium mobilization by FLIPR assay. In outline:
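HEK cells stably coexpressing human CB2 and chimeric Gαq/o5 were seeded at 75 000 cells/well the day before and loaded with no-wash calcium dye. Mean ± SEM, ≥3 experiments in duplicate.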
Background: Calcium assays in cells follow changes in intracellular calcium, usually with a dye or a luminescent sensor.

Usually EC50 stands for the midpoint of the concentration-response curve.

Cannabinoid receptor 2, sequence (P34972 whole entry): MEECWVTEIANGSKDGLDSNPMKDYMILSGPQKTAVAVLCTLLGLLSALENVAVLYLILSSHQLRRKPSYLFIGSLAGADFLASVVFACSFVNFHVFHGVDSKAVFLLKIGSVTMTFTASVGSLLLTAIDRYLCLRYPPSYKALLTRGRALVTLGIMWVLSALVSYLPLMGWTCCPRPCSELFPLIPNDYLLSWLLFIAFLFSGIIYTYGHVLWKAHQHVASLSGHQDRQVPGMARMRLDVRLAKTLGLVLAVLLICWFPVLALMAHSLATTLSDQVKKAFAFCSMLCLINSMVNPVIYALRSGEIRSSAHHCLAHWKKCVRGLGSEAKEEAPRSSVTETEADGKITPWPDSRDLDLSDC

For `CN1CCCCC1Cn1cc(C(=O)c2cc([N+](=O)[O-])ccc2I)c2ccccc21` (stereo unspecified) [3-[(2-iodo-5-nitrophenyl)carbonyl]-1-[(1-methylpiperidin-2-yl)methyl]-1H-indole], the EC50 was over 10 µM.
